Data set [1] is described as follows: Drug metabolism in mouse liver microsomes assessed as mono-oxygenation and N-dealkylation mediated M2 metabolite formation at 10 uM incubated for 60 mins by LC-UV-HRMS analysis. The format is ADME, Microsome. The conditions noted are these: 1 h. In outline:
(§1)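 Compound at 10 μM incubated with mouse liver microsomes at 37 °C for 60 min. Metabolites detected by LC-UV-HRMS, structures proposed from MS and MS2 data, and each metabolite given as a percentage.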

For data set [2], the target named is T1, Protein cereblon/SWI/SNF-related matrix-associated actin-dependent regulator of chromatin subfamily A member 2 (Homo sapiens, UniProt P51531+Q96SW2). Briefly: PROTAC activity at CRBN/SMARCA2 in human H322 cells harboring SMARCA4 mutant assessed as induction of SMARCA2 degradation at 0.1 uM in presence of Gen-1 by immunoblot analysis. The data set is classed as cell-based.

A short description of data set [3]: AUC (0 to infinity) in male CD-1 (ICR) mouse at 25 mg/kg, po measured up to 24 hrs by LC-MS/MS analysis. The data set is classed as ADME, organism-based. The conditions noted are these: in vivo. Summed up:
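Single 25 mg/kg dose. IP vehicle was 5% DMSO/5% solutol/90% water at 1.25 mg/mL, final pH 4.39, clear solution. Oral vehicle was 0.5% methylcellulose/0.2% Tween 80 in water, opaque suspension. Plasma sampled at 0.25, 0.5, 1, 2, 4, 8 and 24 h. Plasma protein-precipitated with internal standard in acetonitrile, then LC-MS/MS. n = 3 mice per time point, mean.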

A short description of data set [4]: Toxicity in female athymic nude mouse xenografted with human HCC515 cells harboring SMARCA4 mutant assessed as change in body weight at 5 mg/kg, po administered once daily via gavage for 19 days relative to control. The format is organism-based. To be noted: in vivo, 456 h, time 19 day. In outline: (§2)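 Cells (H1568 2 × 10^6, H2023 10 × 10^6, HCC515 5 × 10^6) in PBS:Matrigel 1:1, 200 μL, injected subcutaneously into flanks of 6–8-week-old females. Randomized at mean tumor volume 60 mm3 (H1568) or <200 mm3 (others). Dosed in 0.5% methylcellulose + 0.2–1% Tween-80, sonicated on ice. Caliper tumor volume and body weight tracked, mean ± SEM.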
(In xenograft studies the graft and the host belong to different species.)

The target in data set [5] is T1, Protein cereblon/SWI/SNF-related matrix-associated actin-dependent regulator of chromatin subfamily A member 2. Briefly: PROTAC activity at CRBN/SMARCA2 in human H322 cells harboring SMARCA4 mutant assessed as induction of SMARCA2 degradation at 0.1 uM in presence of bortezomib by immunoblot analysis. The format is cell-based. (In general: A western blot detects proteins with antibodies after separation by electrophoresis.)

Data set [6] can be described thus: Toxicity in female athymic nude mouse xenografted with human NCI-H2023 cells harboring SMARCA4 mutant assessed as change in body weight at 5 mg/kg, po administered once daily via gavage for 19 days relative to control. The format is organism-based. The conditions noted are these: in vivo, 456 h, time 19 day. Summed up: as §2
The subject of data set [7] is HCC515. Briefly: Antitumor activity against human HCC515 cells harboring SMARCA4 mutant xenografted in female athymic nude mouse assessed as tumor growth inhibition at 5 mg/kg, po administered once daily via gavage for 19 days relative to control. The format is functional. The conditions noted are these: HCC515, 456 h, time 19 day, read-out: TGI. In outline:
as §2

Data set [8] is described as follows: Antitumor activity against human NCI-H2023 cells harboring SMARCA4 mutant xenografted in female athymic nude mouse assessed as tumor growth inhibition at 5 mg/kg, po administered once daily via gavage for 19 days relative to control. The data set is classed as functional. To be noted: NCI-H2023, 456 h, time 19 day, read-out: TGI. Summed up: as §2
Data set [9] is described as follows: Drug metabolism in mouse liver microsomes assessed as hydrolysis mediated M3 metabolite formation at 10 uM incubated for 60 mins by LC-UV-HRMS analysis. The format is ADME, Microsome. The conditions noted are these: 1 h. In outline:
as §1
A general note: Microsomes from liver hold many membrane-bound enzymes, among them those of drug oxidation.

Data set [10] in a line: In vivo PROTAC activity at CRBN I391V mutant/SMARCA2 in mouse assessed as SMARCA2 degradation in spleen at 10 to 80 mg/kg, po administered once daily for 3 days and measured at 24 hrs post last dose by Western blotting analysis relative to control. The format is functional. The conditions noted are these: dose 10-80 mg/kg, time 3 day. In outline: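 CrbnI391V mice given 10, 20, 40 or 80 mg/kg or vehicle orally once daily for 3 days. Euthanised 24 h after the last dose. Spleen SMARCA2 measured by Western blot with actin as loading control, relative to vehicle. Plasma drug level measured at the same time.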

For data set [11], the system named is NCI-H2030. Kind of data set: Synergistic antitumor activity against human NCI-H2030 cells harboring KRAS G12C mutant/SMARCA4 mutant assessed as cell growth inhibition at 1 uM incubated for 7 days in presence of sotorasib by Incucyte S3 analysis. The data set is classed as functional, cell-based. The conditions noted are these: time 7.0 day. Summed up: (§3)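 H2030 cells plated at 500 per well and grown overnight at 37 °C. Treated with 3-fold dilutions of sotorasib, test agent, or both. Confluency imaged every 4 h for 7 days on IncuCyte S3. Synergy scored as Bliss/Lowe consensus, >10 taken as synergy.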

Data set [12] in a line: Toxicity in female athymic nude mouse xenografted with human NCI-H1568 cells harboring SMARCA4 mutant assessed as change in body weight at 40 mg/kg, po administered once daily via gavage for 13 days relative to control. The format is organism-based. The conditions noted are these: in vivo, 312 h, time 13 day. In outline:
as §2

Data set [13] addresses T1, Protein cereblon/SWI/SNF-related matrix-associated actin-dependent regulator of chromatin subfamily A member 2. Kind of data set: PROTAC activity at CRBN/SMARCA2 in human H322 cells harboring SMARCA4 mutant assessed as induction of SMARCA2 degradation at 1 uM in presence of pomalidomide by immunoblot analysis. The format is cell-based.
Data set [14] is described as follows: Drug concentration in C57BL/6 mouse plasma at 80 mg/kg, po administered once daily for 3 days and measured at 24 hrs post last dose. To be noted: time 3 day. The format is ADME, organism-based. In outline: (§4)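 Oral dosing once daily for 3 days: 5–80 mg/kg in C57BL/6 mice, 10–80 mg/kg in CrbnI391V mice. Euthanized 24 h after last dose. Plasma drug level measured. Spleen SMARCA2 by Western blot against actin loading control, relative to vehicle.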

The nature of data set [15]: Drug concentration in C57BL/6 mouse plasma at 5 mg/kg, po administered once daily for 3 days and measured at 24 hrs post last dose. To be noted: time 3 day. The data set is classed as ADME, organism-based. In outline: as §4
The target in data set [16] is Transcriptional coactivator YAP1 (Homo sapiens) (UniProt P46937). Kind of data set: Induction of YAP1 phosphorylation at S109 residue in human H322 cells harboring SMARCA4 mutant at 1 uM incubated for 96 hrs by immunoblot analysis. The format is cell-based. The conditions noted are these: filed as activator.
Data set [17] deals with T1, Protein cereblon/SWI/SNF-related matrix-associated actin-dependent regulator of chromatin subfamily A member 2. Kind of data set: PROTAC activity at CRBN/SMARCA2 in human H322 cells harboring SMARCA4 mutant assessed as induction of SMARCA2 degradation at 1 uM in presence of Gen-1 by immunoblot analysis. The format is cell-based.
For data set [18], the system named is NCI-H2030. Briefly: Antitumor activity against human NCI-H2030 cells harboring KRAS G12C mutant/SMARCA4 mutant assessed as cell growth inhibition incubated for 7 days by Incucyte S3 analysis. To be noted: time 7.0 day. The format is functional, cell-based. Summed up:
as §3

In data set [19] the target is T1, Protein cereblon/SWI/SNF-related matrix-associated actin-dependent regulator of chromatin subfamily A member 2. Kind of data set: PROTAC activity at CRBN/SMARCA2 in CRBN knockout human H322 cells harboring SMARCA4 mutant assessed as induction of SMARCA2 degradation at 1 uM by immunoblot analysis. The format is cell-based.

The source made the active and inactive calls. The calls are words filed in the database; no cut-off is given here.

Transcriptional coactivator YAP1 (Homo sapiens), sequence (P46937 whole entry): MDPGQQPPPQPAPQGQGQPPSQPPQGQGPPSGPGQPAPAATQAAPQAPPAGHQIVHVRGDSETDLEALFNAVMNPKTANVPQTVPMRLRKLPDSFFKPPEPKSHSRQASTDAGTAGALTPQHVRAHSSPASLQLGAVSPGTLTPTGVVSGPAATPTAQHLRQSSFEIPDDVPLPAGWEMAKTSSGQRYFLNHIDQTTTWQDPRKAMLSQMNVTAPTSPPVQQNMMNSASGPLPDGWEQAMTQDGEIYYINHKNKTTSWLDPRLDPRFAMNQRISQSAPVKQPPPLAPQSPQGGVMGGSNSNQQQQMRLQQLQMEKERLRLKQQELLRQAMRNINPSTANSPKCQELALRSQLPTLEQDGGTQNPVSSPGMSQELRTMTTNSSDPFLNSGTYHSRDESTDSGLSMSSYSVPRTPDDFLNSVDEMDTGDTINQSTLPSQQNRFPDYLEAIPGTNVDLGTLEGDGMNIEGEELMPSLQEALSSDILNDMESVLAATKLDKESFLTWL

`Nc1nnc(-c2ccccc2O)cc1N1CCN(Cc2ccc(N3CCN(CCOc4cccc5c4C(=O)N(C4CCC(=O)NC4=O)C5=O)CC3)c(F)c2)CC1` (centres undefined): the Drug metabolism entry in [1] and in [9] was “metabolite_detected” each time. Moreover, the outcome in [2] and in data set [5] was inactive. Moreover, the AUC (in general, concentration integrated over time) in data set [3] was determined as 5122 ng·h/mL. Moreover, the Activity is listed as less than 20% in data set [4] and less than 10% in data set [6]. In addition, the figures for the inhibition in vivo at 5 mg/kg in data set [7] and in data set [8] were 48.8% and 62.5%, respectively.
As for `Nc1nnc(-c2ccccc2O)cc1N1CCN(Cc2ccc(N3CCC(CN4CCN(c5ccc6c(c5)C(=O)N(C5CCC(=O)NC5=O)C6=O)CC4)CC3)c(F)c2)CC1` (centres undefined), the Activity was 11% in data set [10], “Active; Robust Synergistic Growth Inhibition Observed” in data set [11], less than 10% in data set [12] and “Active; Minimal Inhibition Observed” in data set [18]. The outcome in data set [13], in data set [17] and in data set [19] was inactive. Further, the concentration at 72 h in data set [14] was 1880 nM; in [15], approximately 100 nM. Besides, in data set [16], the outcome was Active.

(Values after ChEMBL document CHEMBL6134900 (J Med Chem, 2025).)
